Data on 18 molecules can be found in ChEMBL document CHEMBL3826889, “Symmetrical bis-tertiary amines as novel CXCR4 inhibitors” (2016).

The structures appear in SMILES notation.

The target in experiment [1] is C-X-C chemokine receptor type 4 (Homo sapiens) (UniProt P61073). Kind of experiment: Displacement of biotinylated TN14003 from CXCR4 CXCL12 binding domain in human MDA-MB-231 cells preincubated for 10 mins followed by biotinylated TN14003 addition measured after 30 mins using streptavidin-conjugated rhodamine by fluorescence microscopic analysis. It counts as cell-based. In outline:
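MDA-MB-231 cells, 2 × 10^4 per well, seeded 2 days prior. Compound at 1, 10, 100 or 1000 nM for 10 min at room temperature, then fixed in 4% ice-cold paraformaldehyde and rehydrated in PBS. Then 0.05 μg/mL biotinylated TN14003 for 30 min at RT, PBS washes, streptavidin-rhodamine (1:150) for 30 min at RT. Fluorescence microscopy. EC = lowest concentration giving significant fluorescence reduction vs control; semi-quantitative.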

The test system of another experiment is MDA-MB-231. The experiment is described as follows: Inhibition of […]-induced invasion of human MDA-MB-231 cells at 100 nM after 22 hrs by hematoxylin/eosin-staining based matrigel assay. The conditions noted are these: MDA-MB-231, 22 h. Type of experiment: functional. In outline: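 Invasion chambers with Matrigel-coated 8 μm pore support. MDA-MB-231 cells treated with compound at 100 nM before seeding in the top chamber; CXCL12α at 200 ng/mL in the bottom chamber as chemoattractant. Incubation 22 h, humidified. Non-invading cells swabbed off; invaded cells fixed in methanol and H&E-stained, then counted to give percent invasion.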

The next experiment relates to Mus musculus. Kind of experiment: Antiinflammatory activity against carrageenan-induced paw edema in C57BL/6J mouse assessed as inhibition of edema volume at 300 ug/kg, ip daily administered 30 mins post carrageenan-challenge measured post 2 hrs of last injection. Type of experiment: functional. In outline:
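Acute paw inflammation in female C57BL/6J mice: 50 μL λ-carrageenan (1% w/v in saline) injected s.c. into one hind paw, saline into the contralateral paw. Dosing i.p. daily from 30 min after challenge, in 10% DMSO / 90% of 45% (2-hydroxypropyl)-β-cyclodextrin in PBS; vehicle controls. Sacrifice at 74 h post-challenge, 2 h after last dose. Paw thickness by caliper; edema = injected minus contralateral. Suppression % vs vehicle group; 5 mice/group.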

A word on the inhibition: it is the share of the control response that was lost under treatment. A lower inhibition goes with a weak effect. Usually inhibition in vivo stands for the relative decrease from the control value, in per cent.

Sequence of C-X-C chemokine receptor type 4 (Homo sapiens) (P61073 whole entry, the tested form may be a part): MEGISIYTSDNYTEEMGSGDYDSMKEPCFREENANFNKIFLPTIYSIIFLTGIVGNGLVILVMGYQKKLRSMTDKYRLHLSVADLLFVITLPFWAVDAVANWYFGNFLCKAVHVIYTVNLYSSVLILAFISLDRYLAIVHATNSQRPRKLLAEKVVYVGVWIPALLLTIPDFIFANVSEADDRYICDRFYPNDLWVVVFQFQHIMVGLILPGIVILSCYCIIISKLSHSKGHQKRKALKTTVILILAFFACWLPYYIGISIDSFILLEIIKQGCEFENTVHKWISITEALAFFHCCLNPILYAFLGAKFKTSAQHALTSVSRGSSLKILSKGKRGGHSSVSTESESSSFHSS

Consider `CN(Cc1ccc(CN(C)Cc2ccccc2F)cc1)Cc1ccccc1F`, for which, in experiment [1], the EC was > 1000 nM.
On the same count and under the same terms, the result for `CN(Cc1ccncc1)Cc1ccc(CN(C)Cc2ccncc2)cc1` reads > 1000 nM; that for `CN(Cc1ccc(CN(C)Cc2ccccn2)cc1)Cc1ccccn1`, > 1000 nM; that for `c1cc(CN2CCCC2)ccc1CN1CCCC1`, 1000 nM.
Still for that read-out and setting: the result for `c1ccc(CN(Cc2ccc(CN(Cc3ccccc3)CC3CC3)cc2)CC2CC2)cc1` reads 1000 nM; that for `CN(Cc1ccc(CN(C)Cc2cccc(Cl)c2)cc1)Cc1cccc(Cl)c1`, 1000 nM.
With `CN(Cc1ccc(CN(C)Cc2cccc(F)c2)cc1)Cc1cccc(F)c1`, the EC in experiment [1] was > 1000 nM.
Regarding `CN(Cc1ccc(CN(C)Cc2ccccc2Cl)cc1)Cc1ccccc1Cl`, the EC in experiment [1] is > 1000 nM.
Still for that read-out and setting: the result for `CN(Cc1ccc(F)cc1)Cc1ccc(CN(C)Cc2ccc(F)cc2)cc1` reads > 1000 nM.
The same measure, in the same setting: to `CCN(Cc1ccccc1)Cc1ccc(CN(CC)Cc2ccccc2)cc1` belongs 1000 nM.
In turn, `c1cc(CN2CCCNCCNCCCNCC2)ccc1CN1CCCNCCNCCCNCC1` [PLERIXAFOR] came in with an EC in experiment [1] of 1000 nM. Moreover, in the experiment on MDA-MB-231, the inhibition at 0.1 µM came out at 62%.
For `c1cc(CN2CCOCC2)ccc1CN1CCOCC1`, the EC in experiment [1] is > 1000 nM.
`COc1cccc(CN(C)Cc2ccc(CN(C)Cc3cccc(OC)c3)cc2)c1` gave an EC in experiment [1] of 10 nM. Further, the inhibition at 0.1 µM in the experiment with MDA-MB-231 is < 50%.
On to `c1cc(CN2CCCCC2)ccc1CN1CCCCC1`, for which the EC in experiment [1] stood at 10 nM. Further, in the experiment with MDA-MB-231, the inhibition at 0.1 µM is < 50%.
Take `CN(Cc1ccc(CN(C)Cc2cccnc2)cc1)Cc1cccnc1`: the EC in experiment [1] is > 1000 nM.
With `CN(Cc1ccc(CN(C)c2ccccc2)cc1)c1ccccc1`, the EC in experiment [1] was found to be 1000 nM.
For `N=C(N)NCCC[C@@H]1NC(=O)[C@H](Cc2ccc(O)cc2)NC(=O)[C@H]2CCCN2C(=O)[C@@H](CCCCN)NC(=O)[C@@H](CCCCN)NC(=O)[C@H](CCCNC(=N)N)NC(=O)[C@H](Cc2ccc(O)cc2)NC(=O)[C@H](NC(=O)[C@@H](Cc2ccc3ccccc3c2)NC(=O)[C@H](CCCNC(=N)N)NC(=O)[C@@H](CCCNC(=N)N)NC(=O)c2ccc(F)cc2)CSSC[C@H](C(=O)N[C@H](CCCNC(=N)N)C(N)=O)NC(=O)[C@@H](CCCNC(N)=O)NC1=O` (stereo in doubt), the inhibition in vivo at 0.3 mg/kg in the experiment with Mus musculus worked out at 48%.
For the molecule `CN(Cc1ccc(CN(C)c2ccc(F)cc2)cc1)c1ccc(F)cc1`, the EC in experiment [1] was 100 nM. The same molecule showed an inhibition at 0.1 µM in the experiment on MDA-MB-231 of 66.4%.
